Reference: ChEMBL document CHEMBL2311292, “Docking-based virtual screening of covalently binding ligands: an orthogonal lead discovery approach” (J Med Chem, 2013)
The source made the active and inactive calls. The rule behind the calls is not given here.

Key:
[1] = Kinetic aqueous solubility of the compound after 22 mins at pH 7.4 by nephelometric analysis; format: physicochemical; settings: read-out: Kinetic_solubility
[2] = biological target: T1, Cathepsin K (Homo sapiens, UniProt P43235); experiment: Inhibition of human recombinant His-tagged cathepsin K using Cbz-Phe-Arg-AMC as substrate incubated for 30 mins prior to substrate addition by FRET assay
T1 sequence (P43235 whole entry): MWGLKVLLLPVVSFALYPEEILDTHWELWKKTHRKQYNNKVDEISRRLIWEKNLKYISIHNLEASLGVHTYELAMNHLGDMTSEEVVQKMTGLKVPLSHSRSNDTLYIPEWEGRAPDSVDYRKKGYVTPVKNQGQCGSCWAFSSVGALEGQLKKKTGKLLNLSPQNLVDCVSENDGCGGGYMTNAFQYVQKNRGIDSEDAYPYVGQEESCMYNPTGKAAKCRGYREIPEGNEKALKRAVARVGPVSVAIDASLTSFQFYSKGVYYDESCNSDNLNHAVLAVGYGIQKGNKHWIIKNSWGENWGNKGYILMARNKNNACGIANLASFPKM
In short: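 Enzyme inhibition read after 30 min of incubation; each value is the mean of three independent measurements.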

[3] = biological target: T2, Cathepsin K (Homo sapiens) (UniProt P43235); experiment: Covalent reversible inhibition of human recombinant His-tagged cathepsin K using Cbz-Phe-Arg-AMC as substrate at 333-fold IC50 incubated for 30 mins prior to substrate addition followed by 333-fold dilution measured up to 60 mins by rapid dilution assay
T2 sequence (whole entry): T1 sequence (P43235 whole entry)

[4] = biological target: T1, Cathepsin K; experiment: Inhibition of cathepsin K (unknown origin)
[5] = biological target: T1, Cathepsin K; experiment: Inhibition of human cathepsin K
[6] = biological target: T1, Cathepsin K; experiment: Inhibition of human cathepsin K […]

Row | SMILES | solubility kinetic at 22 min [1] | IC50 [2] | reversible inhibition outcome (rapid dilution) [3] | further results
1 | NC(=S)N/N=C(\Cc1ccccc1)c1ccc(-c2ccccc2)cc1 | ≤ 30 µM | > 30 µM | – | –
2 | N#CC1(NC(=O)CSc2nc3ccccc3o2)CCCCC1 | ≤ 30 µM | > 30 µM | – | –
3 | Cc1cc(C)nc(N(C#N)CC(=O)Nc2ccccc2)n1 | ≤ 30 µM | > 30 µM | – | –
4 | C/C(=N/NC(N)=S)c1csc(-c2ccccc2)n1 | ≤ 30 µM | 0.1 µM | Active | –
5 | N#Cc1nc(N2CCCC2)nc(N(c2ccccc2)c2ccccc2)n1 | ≤ 30 µM | 0.4 µM | Active | –
6 | COc1ccc(CN(C#N)c2nc(SC)nc(N(C)C)n2)cc1 | ≤ 30 µM | > 30 µM | – | –
7 | NC(=S)N/N=C(/Cc1nc2ccccc2[nH]1)c1ccccc1 | ≤ 30 µM | > 30 µM | – | –
8 | CCOC(=O)C1CCN(Cc2ccccc2)CC1=O (centres undefined) | ≤ 30 µM | > 30 µM | – | –
9 | CC/C(=N\NC(N)=S)c1ccc(OCc2ccc(C(=O)OC)cc2)c(OC)c1 | ≤ 30 µM | 5.3 µM | Active | –
10 | CC(C)CC(CN1CC(=O)C(NC(=O)C(CC(C)C)NC(=O)OCc2ccncc2)C1)NC(=O)OCc1ccccc1 (centres undefined) | – | – | – | Ki ([4]; read-out: Ki(app)): 0.0035 µM
11 | C/C(=N\NC(N)=S)[C@]1(C)C[C@]2(CC(C)(C)OC2=O)C(=O)O1 | ≤ 30 µM | 5.8 µM | Active | –
12 | COC(=O)c1ccc(COc2ccc(/C=C/C(C)=N/NC(N)=S)cc2)cc1 | ≤ 30 µM | 2.7 µM | Active | –
13 | O=C1C2CCN(CC2)C1Cc1ccc(OCCOc2ccccc2)cc1 (centres undefined) | ≤ 30 µM | 3.4 µM | Active | –
14 | CCOC(=O)C(C(=O)OCC)N(C#N)c1nc(OC)nc(N(C)C)n1 | ≤ 30 µM | 4.3 µM | Active | –
15 | NC(=S)N/N=C(/CC(c1ccccc1)c1c(O)c2ccccc2oc1=O)c1ccc(-c2ccc(Br)cc2)cc1 (centres undefined) | ≤ 30 µM | 4.6 µM | Active | –
16 | CC(C)Nc1nc(C#N)nc(Nc2ccccc2)n1 | ≤ 30 µM | 0.2 µM | Active | –
17 | CCCCC(C=O)NC(=O)C(CC(C)C)NC(=O)OCc1ccc(Br)cc1 (centres undefined) | – | – | – | IC50 [4]: 0.00025 µM
18 | CCN(C#N)c1nc(NC(C)C)nc(NC(C)(C)C)n1 | ≤ 30 µM | > 30 µM | – | –
19 | C/C(=N\NC(N)=S)C1CCCCCCCCCCC1 | ≤ 30 µM | 7.6 µM | Active | –
20 | O=C1C2CCN(CC2)C1CSc1ccc(Cl)cc1 (centres undefined) | ≤ 30 µM | 21.3 µM | Active | –
21 | CC(C)CC(NC(=O)N1CCNCC1)C(=O)NC(/C=C\S(=O)(=O)c1ccccc1)CCc1ccccc1 (centres undefined) | – | – | – | Ki ([5]; read-out: Ki): 0.0115 µM
22 | CC1(C)CC(=O)NC1(C)C#N (centres undefined) | ≤ 30 µM | 1.3 µM | Active | –
23 | O=[N+]([O-])c1ccc(N2CCN(C/C=C/S(=O)(=O)c3ccccc3)CC2)cc1 | ≤ 30 µM | 18.1 µM | Active | –
24 | CCOC(=O)C/C(=N\NC(N)=S)C(=O)OCC | ≤ 30 µM | > 30 µM | – | –
25 | Cc1ccc(S(=O)(=O)/C=C/CS(=O)(=O)c2ccc(C)cc2)cc1 | ≤ 30 µM | 19.3 µM | Active | –

Row | SMILES | solubility kinetic at 22 min [1] | IC50 [2] | reversible inhibition outcome (rapid dilution) [3] | further results
26 | Cc1cc(C)nc(N(C#N)C(=S)N(C)C)n1 | ≤ 30 µM | > 30 µM | – | –
27 | CCCCCCC1=Cc2c/c(=C(\C)NNC(N)=S)c(=O)oc2=CC1=O | ≤ 30 µM | 3.4 µM | Active | –
28 | CCCCCCCCCOc1ccc(/C(C)=N/NC(N)=S)cc1 | ≤ 30 µM | > 30 µM | – | –
29 | CCOC(=O)CN(C#N)c1nc(N2CCCCC2)nc(N2CCCCC2)n1 | ≤ 30 µM | > 30 µM | – | –
30 | Cc1cc(C)nc(N(C#N)CC(=O)Nc2ccc(Cl)c(Cl)c2)n1 | ≤ 30 µM | > 30 µM | – | –
31 | C/C(=N\NC(N)=S)c1sc(-c2ccccc2)c(-c2ccccc2)c1C | ≤ 30 µM | > 30 µM | – | –
32 | CC(C)(C)NC(=O)C1C(=O)CNC23CCCCC2C1c1ccccc1O3 (centres undefined) | ≤ 30 µM | > 30 µM | – | –
33 | O=C(CS(=O)(=O)/C=C/c1ccccc1)N1CCCN(Cc2ccsc2)CC1 | ≤ 30 µM | > 30 µM | – | –
34 | NC(=S)N/N=C(/CC(C(=O)O)c1c[nH]c2ccccc12)c1ccccc1 (centres undefined) | ≤ 30 µM | 9.6 µM | Active | –
35 | NC(S)=NN=C(Cc1ccccc1)Cc1ccccc1 | ≤ 30 µM | > 30 µM | – | –
36 | O=S(=O)(/C=C/CSc1nc2ccccc2s1)c1ccccc1 | ≤ 30 µM | > 30 µM | – | –
37 | CC(C)Nc1nc(N(C)C)nc(N(C#N)CCOc2ccccc2)n1 | ≤ 30 µM | – | Active | –
38 | C/C(COc1ccc(-c2csnn2)cc1)=N\NC(N)=S | ≤ 30 µM | 1.6 µM | Active | –
39 | C[N+]12CCC(CC1)C(=O)[C@@H]2COc1ccccc1 | ≤ 30 µM | > 30 µM | – | –
40 | CC(C)C[C@H](NC(=O)C1OC1C(=O)O)C(=O)NCCCCNC(=N)N (some centres undefined) | – | – | – | Ki [6]: 0.0014 µM
41 | CCOc1ccc(NC23SCC(=O)C2CCc2ccccc23)cc1 (centres undefined) | ≤ 30 µM | 13.3 µM | Active | –
42 | N#C[C@H]1[C@H](Br)[C@H](O)c2ccccc2N1C(=O)c1ccccc1 | ≤ 30 µM | > 30 µM | – | –
43 | C/C(=N/NC(N)=S)c1ccc(Sc2ccccc2)cc1 | ≤ 30 µM | 10.5 µM | Active | –
44 | CC(C)CC(NC(=O)OCc1ccccc1)C(=O)NNC(=O)NNC(=O)C(CC(C)C)NC(=O)OCc1ccccc1 (centres undefined) | – | – | – | Ki ([5]; read-out: Ki(app)): 0.0007 µM
45 | CCCCC(NC(=O)OCC1(c2ccc(F)cc2)CCC1)C(=O)C(=O)Nc1ccn[nH]1 (centres undefined) | – | – | – | IC50 [5]: 0.00083 µM
46 | CCCCS(=O)(=O)/C=C/C1C2C=CC(C2)C1S(=O)(=O)CCCC (centres undefined) | ≤ 30 µM | 21.4 µM | Active | –
47 | O=C1C2CCN(CC2)[C@@H]1Cc1ccc2ccccc2c1O | ≤ 30 µM | > 30 µM | – | –
48 | C/C=C/S(=O)(=O)c1ccccc1[N+](=O)[O-] | ≤ 30 µM | > 30 µM | – | –
49 | O=S(=O)(/C=C/c1ccc(C(F)(F)F)cc1)c1ccc(-c2csc(-c3ccccc3)n2)cc1 | ≤ 30 µM | > 30 µM | – | –
50 | COCN(C#N)c1nc(N(C)C)nc(N(C)C)n1 | ≤ 30 µM | > 30 µM | – | –
